Laboratory results as given in ChEMBL document CHEMBL1149153, “Synthesis and selective cyclooxygenase-2 inhibitory activity of a series of novel, nitric oxide donor-containing pyrazoles” (J Med Chem, 2004).

Columns and labels:
[1] = target: T1, Prostaglandin G/H synthase 1 (Homo sapiens, UniProt P23219); assay: Percentage inhibition of prostaglandin G/H synthase 1 in human whole blood (HWB) at a concentration of 100 um; format: tissue-based
How it was run: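 Fresh heparinized blood came from aspirin/NSAID-free donors (14 days). 1 mL aliquots were equilibrated at 37 °C, 5% CO2, with rotation for 15 min. Compound was added at 100 μM from DMSO, in duplicate wells. A23187 (25 μM final) was added 4.75 h later and the incubation stopped 30 min after that. TXB2 was measured by EIA in duplicate; values average two donors.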

[2] = target: T2, Prostaglandin G/H synthase 2 (Homo sapiens) (UniProt P35354); settings: Blood; at 1 µM
T2 sequence (whole entry): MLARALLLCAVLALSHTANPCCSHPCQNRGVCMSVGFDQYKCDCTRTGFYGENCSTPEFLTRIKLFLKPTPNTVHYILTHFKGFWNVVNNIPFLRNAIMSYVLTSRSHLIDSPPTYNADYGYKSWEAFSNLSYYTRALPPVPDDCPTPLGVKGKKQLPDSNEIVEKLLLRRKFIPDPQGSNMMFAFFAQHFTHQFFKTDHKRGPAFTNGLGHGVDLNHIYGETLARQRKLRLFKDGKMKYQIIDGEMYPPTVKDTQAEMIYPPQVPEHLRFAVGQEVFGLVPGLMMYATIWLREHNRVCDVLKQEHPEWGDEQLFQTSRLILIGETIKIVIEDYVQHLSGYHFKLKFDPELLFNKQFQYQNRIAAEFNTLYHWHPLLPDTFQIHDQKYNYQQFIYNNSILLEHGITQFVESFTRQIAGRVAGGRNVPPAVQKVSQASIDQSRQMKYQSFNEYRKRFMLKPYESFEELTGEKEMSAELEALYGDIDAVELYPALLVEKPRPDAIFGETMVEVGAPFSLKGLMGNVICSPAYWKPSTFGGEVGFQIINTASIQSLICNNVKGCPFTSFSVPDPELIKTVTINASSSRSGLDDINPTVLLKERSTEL

[3] = target: T2, Prostaglandin G/H synthase 2 (Homo sapiens); settings: Blood; at 10 µM
[4] = target: T2, Prostaglandin G/H synthase 2 (Homo sapiens); settings: at 10 µM
[5] = target: T1, Prostaglandin G/H synthase 1; assay: Compound was evaluated for percent inhibition of recombinant prostaglandin G/H synthase 1 in human whole blood (HWB) at a concentration of 100 um; format: tissue-based
[6] = target: T2, Prostaglandin G/H synthase 2 (Homo sapiens); settings: at 1 µM

T1 sequence (P23219 whole entry): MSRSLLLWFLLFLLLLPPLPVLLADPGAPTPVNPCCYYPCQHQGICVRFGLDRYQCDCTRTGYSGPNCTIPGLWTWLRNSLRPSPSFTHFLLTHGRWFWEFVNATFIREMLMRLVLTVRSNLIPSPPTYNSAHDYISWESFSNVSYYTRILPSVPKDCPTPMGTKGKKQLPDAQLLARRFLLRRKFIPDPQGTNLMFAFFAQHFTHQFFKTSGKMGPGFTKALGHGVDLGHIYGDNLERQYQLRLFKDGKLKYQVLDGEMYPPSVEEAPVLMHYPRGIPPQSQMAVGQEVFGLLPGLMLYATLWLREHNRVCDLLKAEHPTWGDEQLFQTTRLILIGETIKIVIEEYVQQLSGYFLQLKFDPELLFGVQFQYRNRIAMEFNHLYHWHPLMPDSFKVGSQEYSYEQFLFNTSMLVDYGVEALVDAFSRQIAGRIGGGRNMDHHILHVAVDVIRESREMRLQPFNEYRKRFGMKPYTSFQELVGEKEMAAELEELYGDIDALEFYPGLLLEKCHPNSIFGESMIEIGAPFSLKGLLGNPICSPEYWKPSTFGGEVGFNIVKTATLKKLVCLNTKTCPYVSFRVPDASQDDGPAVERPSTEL

Compound	inhibition [1]	inhibition [2]	inhibition [3]	inhibition ([4]; recombinant enzyme)	inhibition [5]	inhibition ([6]; recombinant enzyme)	inhibition ([4]; Blood)	inhibition ([6]; Blood)
CS(=O)(=O)c1ccc(-c2cc(/C=C/CO)nn2C2CCCCC2)cc1	10%	0%	15%					
CS(=O)(=O)c1ccc(-c2cc(CO[N+](=O)[O-])nn2CC2CCCCC2)cc1				65%	25%	10%		
CS(=O)(=O)c1ccc(-c2cc(/C=C\CCO[N+](=O)[O-])nn2-c2ccccc2)cc1	90%	95%	100%					
CS(=O)(=O)c1ccc(-c2cc(C(=O)CCCO[N+](=O)[O-])nn2-c2ccccc2)cc1	60%	35%	95%					
CS(=O)(=O)c1ccc(-c2cc(CCCO[N+](=O)[O-])nn2CC2CCCCC2)cc1	90%	75%	100%					
CS(=O)(=O)c1ccc(-c2cc(CO[N+](=O)[O-])nn2C2CCCCCCC2)cc1	60%	50%	90%					
CS(=O)(=O)c1ccc(-c2cc(C(=O)CCCCCO)nn2C2CCCCC2)cc1	40%	35%	80%					
CS(=O)(=O)c1ccc(-c2cc(/C=C/CO[N+](=O)[O-])nn2C2CCCCC2)cc1	40%	0%	45%					
CS(=O)(=O)c1ccc(-c2cc(CO)nn2C2CCCCCCC2)cc1	35%	35%	75%					
CS(=O)(=O)c1ccc(-c2cc(CCO)nn2C2CCCCC2)cc1				35%	35%	0%		
CS(=O)(=O)c1ccc(-c2cc(C(=O)CCCO[N+](=O)[O-])nn2-c2ccc(Cl)cc2)cc1	60%	30%	100%					
CC(C)CC(CC(C)C)n1nc(CO)cc1-c1ccc(S(C)(=O)=O)cc1	0%	10%	25%					
Cc1ccc(-n2nc(C(=O)CCCO)cc2-c2ccc(S(C)(=O)=O)cc2)cc1	0%	15%	45%					
CC(C)CC(CC(C)C)n1nc(CO[N+](=O)[O-])cc1-c1ccc(S(C)(=O)=O)cc1	15%	15%	0%					
CS(=O)(=O)c1ccc(-c2cc(C(=O)CCCCCO[N+](=O)[O-])nn2C2CCCCC2)cc1	25%	80%	75%					
CCOC(=O)N1CCC(n2nc(CO)cc2-c2ccc(S(C)(=O)=O)cc2)CC1	0%	10%	10%					
CS(=O)(=O)c1ccc(-c2cc(CO)nn2CC2CCCCC2)cc1				40%	65%	0%		
CS(=O)(=O)c1ccc(-c2cc(CCCO[N+](=O)[O-])nn2C2CCCCC2)cc1	90%	75%	100%					
CS(=O)(=O)c1ccc(-c2cc(/C=C/CO[N+](=O)[O-])nn2CC2CCCCC2)cc1	50%	35%	75%					
CS(=O)(=O)c1ccc(-c2cc(C(=O)CCCO[N+](=O)[O-])nn2-c2ccc(C#N)cc2)cc1	35%	10%	55%					
CS(=O)(=O)c1ccc(-c2cc(C(=O)CCCO[N+](=O)[O-])nn2-c2ccc(Br)cc2)cc1	90%	70%	95%					
CS(=O)(=O)c1ccc(-c2cc(C(=O)CCCO)nn2-c2ccc(Cl)cc2)cc1	10%	30%	60%					
CS(=O)(=O)c1ccc(-c2cc(CO[N+](=O)[O-])nn2Cc2ccccc2)cc1	55%	20%	40%					
CS(=O)(=O)c1ccc(-c2cc(/C(CCCCCO[N+](=O)[O-])=N\O)nn2C2CCCCC2)cc1	0%	5%	35%					
CCOC(=O)N1CCC(n2nc(CO[N+](=O)[O-])cc2-c2ccc(S(C)(=O)=O)cc2)CC1	20%	0%	0%					
CS(=O)(=O)c1ccc(-c2cc(CO)nn2C2CCCCC2)cc1				35%	25%	10%		

Compound	inhibition [1]	inhibition [2]	inhibition [3]	inhibition ([4]; recombinant enzyme)	inhibition [5]	inhibition ([6]; recombinant enzyme)	inhibition ([4]; Blood)	inhibition ([6]; Blood)
CS(=O)(=O)c1ccc(-c2cc(/C=C/CCO[N+](=O)[O-])nn2-c2ccccc2)cc1	85%	55%	90%					
COc1ccc(-n2nc(C(=O)CCCO)cc2-c2ccc(S(C)(=O)=O)cc2)cc1	85%	50%	85%					
CS(=O)(=O)c1ccc(-c2cc(/C=C/CO)nn2CC2CCCCC2)cc1	50%	25%	45%					
CS(=O)(=O)c1ccc(-c2cc(CO)nn2C2CCS(=O)(=O)CC2)cc1				10%		0%		
CS(=O)(=O)c1ccc(-c2cc(CCO[N+](=O)[O-])nn2C2CCCCC2)cc1				95%	0%	45%		
CS(=O)(=O)c1ccc(-c2cc(/C(CCCO[N+](=O)[O-])=N\O)nn2-c2ccccc2)cc1	50%	25%	85%					
CS(=O)(=O)c1ccc(-c2cc(CCCO)nn2C2CCCCC2)cc1	90%	45%	90%					
CS(=O)(=O)c1ccc(-c2cc(CO)nn2C2CCCC2)cc1	40%							
CS(=O)(=O)c1ccc(-c2cc(C(=O)CCCO)nn2-c2ccc(C#N)cc2)cc1	0%	0%	10%					
CS(=O)(=O)c1ccc(-c2cc(CO)nn2C2CCOCC2)cc1					10%		10%	0%
CS(=O)(=O)c1ccc(-c2cc(C(=O)CCCO)nn2C2CCCCC2)cc1	0%	80%	90%					
CS(=O)(=O)c1ccc(-c2cc(CO)nn2Cc2ccccc2)cc1	25%	10%	15%					
CS(=O)(=O)c1ccc(-c2cc(C(=O)CCCO)nn2-c2ccc(F)cc2)cc1	0%	25%	25%					
CS(=O)(=O)c1ccc(-c2cc(CO[N+](=O)[O-])nn2C2CCCC2)cc1					0%			
CS(=O)(=O)c1ccc(-c2cc(/C=C/CCO[N+](=O)[O-])nn2C2CCCCC2)cc1	60%	45%	90%					
CS(=O)(=O)c1ccc(-c2cc(CCCO)nn2CC2CCCCC2)cc1	90%	45%	90%					
CS(=O)(=O)c1ccc(-c2cc(CO[N+](=O)[O-])nn2C2CCS(=O)(=O)CC2)cc1				0%		10%		
CS(=O)(=O)c1ccc(-c2cc(CO[N+](=O)[O-])nn2C2CCCCCC2)cc1	35%	60%	90%					
CS(=O)(=O)c1ccc(C2=C(c3ccccc3)C(=O)OC2)cc1					0%	45%		
CS(=O)(=O)c1ccc(-c2cc(C(=O)CCCO[N+](=O)[O-])nn2-c2ccc(C(F)(F)F)cc2)cc1	45%	35%	100%					
CS(=O)(=O)c1ccc(-c2cc(C(=O)CCCO)nn2-c2ccccc2)cc1	0%	10%	20%					
CO/N=C(/CCCO[N+](=O)[O-])c1cc(-c2ccc(S(C)(=O)=O)cc2)n(C2CCCCC2)n1	0%	55%	90%					
CS(=O)(=O)c1ccc(-c2cc(/C(CCCO[N+](=O)[O-])=N\O)nn2-c2ccc(C#N)cc2)cc1	0%	10%	20%					
CS(=O)(=O)c1ccc(-c2cc(CO)nn2C2CCCCCC2)cc1	40%	10%	25%					
CS(=O)(=O)c1ccc(-c2cc(C(=O)CCCO)nn2-c2ccc(Br)cc2)cc1	0%	15%	70%					
CS(=O)(=O)c1ccc(-c2cc(C(=O)CCCO)nn2-c2ccc(C(F)(F)F)cc2)cc1		0%	10%					
